PKD1 inh – inhibitors of human PKD1 kinase, biochemical, fluorescence polarization. PKD1 kinase fluorescence polarization assay. Serine/threonine-protein kinase D1 (Homo sapiens), Q15139. hit rate 0.056% among 200,000. inhibition, % (concentration not given with the values); in the data active means inhibition above about 50%
Arbovirus inh – antivirals against arbovirus infection, primary screen, cell-based, full library, 10K replicate subset | arbovirus infection cell-based antiviral screen | inhibition, % at 10 µM | hit rate 0.37% among 200,000; in the data active means inhibition above about 30%
KCC2 mod – KCC2 cotransporter modulators, thallium flux, primary screen, cell-based, HEK293 KCC2, FluoZin-2 fluorescence, MLSMR | KCC2 cells, thallium flux FluoZin-2 fluorescence | B-score of Tl+ flux slope (higher = more flux/activation; lower = inhibition) at 10 µM | AID 1456, 2008 | hit rate 2.2% among 190,000;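 active means thallium flux slope and its plate-corrected score both differing from the plate sample mean at a set confidence after two filtering rounds, in either direction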;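 further: slope of fluorescence scaled to starting intensity during 10 to 20 s after thallium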
ROMK primary – ROMK potassium channel modulators, primary screen, cell-based, thallium flux, MLSMR library; ATP-sensitive inward rectifier potassium channel 1 (Homo sapiens), P48048; Tet-inducible ROMK, thallium flux fluorescence; actives lie on both sides; B-score at 10 µM; hit rate 2% among 130,000;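 active means signal ratio slope over the read window, or its plate-corrected B-score, at least 3 SD from the plate mean, either direction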;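 further: B-score of the F/F0 ratio slope over 7 to 12 s after thallium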
Target sequence (P48048 whole entry, looked up): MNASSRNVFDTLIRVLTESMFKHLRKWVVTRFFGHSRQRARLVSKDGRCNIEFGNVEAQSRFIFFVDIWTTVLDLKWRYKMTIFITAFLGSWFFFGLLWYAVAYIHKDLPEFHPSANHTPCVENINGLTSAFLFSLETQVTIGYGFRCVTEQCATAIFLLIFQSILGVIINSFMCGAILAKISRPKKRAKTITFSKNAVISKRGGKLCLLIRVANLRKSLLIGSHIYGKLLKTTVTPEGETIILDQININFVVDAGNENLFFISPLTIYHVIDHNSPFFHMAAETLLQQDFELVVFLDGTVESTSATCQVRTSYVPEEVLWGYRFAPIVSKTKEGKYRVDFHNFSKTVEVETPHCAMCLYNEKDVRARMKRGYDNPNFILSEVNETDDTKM
Calpain2 inh – inhibitors of pig calpain II, primary screen, biochemical, fluorogenic peptide substrate, 1536-well; purified calpain II, 30 min; inhibition, % at 16 µM; hit rate 0.37% among 220,000;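 active means inhibition above about 50%, limit read from the data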
MDM2 E3 inh – MDM2-luciferase reporter signal enhancers, primary screen, MDM2 E3 ligase inhibitor project, cell-based, luminescence, 1536-well; signal enhancement, % at 5 µM; hit rate 0.11% among 210,000; AID 1230, 2008; cell-based MDM2 ubiquitination luciferase reporter, 2 h; 0 = plate control, 100 = twice control, blank-subtracted;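 active means signal enhancement of 30% or more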;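 further: luminescence tracks abundance of the self-degrading MDM2-luciferase fusion protein; higher signal means inhibition of MDM2 E3 ligase activity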
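system = mammalian cells stably expressing self-ubiquitinating, self-degrading MDM2 E3–luciferase fusion | quantity = 2000 cells per well seeded | incubation = 4 h cell settling then 2 h compound exposure, 37 °C | signal = SteadyLite luminescence, 15 min reagent step | benchmarks = plate control and blank wells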
KCC2 sec1 – KCC2 modulators in sodium-free buffer, confirmation, cell-based, HEK293 KCC2, thallium flux, secondary assay; FluoZin2 fluorescence; stronger effect = higher value; shares compounds with KCC2 mod; hit rate 15% among 3,700; normalised thallium flux (F/F0 slope) at 10 µM;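 active means thallium flux slope above the same plate's solvent-only control mean plus 3 SD; inconclusive means the two replicate wells disagree; inactive means no significant difference from solvent-only control wells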
KCC2 bumet counter – thallium flux persisting under bumetanide in KCC2 cells, confirmation, counter-screen for KCC2 modulator project, cell-based, HEK293 KCC2, FluoZin2, secondary assay 3 | shares compounds with KCC2 mod | HEK293-KCC2 + bumetanide/ouabain; stronger effect = higher value | normalized thallium flux at 10 µM | hit rate 49% among 3,700 | AID 1714, 2009;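 active means thallium entry rate above the same plate's blocked-transporter control wells by more than 3 SD; inconclusive means the two repeat wells disagree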;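 further: raw slope of fluorescence over initial fluorescence between 10 and 20 s after thallium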
KCC2 sec2 – KCC2 modulators without ouabain present, confirmation, cell-based, HEK293 KCC2, thallium flux, FluoZin2, secondary assay 2; normalized thallium flux at 10 µM; shares compounds with KCC2 mod; hit rate 23% among 3,700; thallium flux FluoZin2 fluorescence; actives lie on both sides; F/F0 rise rate, 10–20 s post-thallium; AID 1715, 2009;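 active means thallium flux slope more than 3 SD above or below the plate's solvent-only control mean, mostly below; inconclusive means the two repeat wells disagreed; inactive means no significant shift from solvent-only controls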;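 further: raw slope with 0.1% DMSO as baseline and bumetanide as block control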
HEK counter1 – thallium flux modulation in parental HEK cells, confirmation, counter-screen for KCC2 modulator project, cell-based, counterscreen 1 | HEK293 parental cells, thallium flux FluoZin2, ouabain; baseline-ratio fluorescence slope, 10–20 s after thallium | AID 1716, 2009 | hit rate 46% among 3,700 | shares compounds with KCC2 mod | thallium flux rate (normalised fluorescence) at 10 µM;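 active means thallium flux rate significantly above the same plate's solvent-only control wells, beyond their mean plus 3 SD; inconclusive means the two replicate wells gave conflicting results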
KCC2 ouabain – KCC2 inhibitors and activators, ouabain retest, confirmation, HEK-KCC2 cells | shares compounds with KCC2 mod | HEK293-KCC2, thallium flux FluoZin2 fluorescence; bidirectional: low = inhibitor, high = activator | raw Tl+ flux slope (below DMSO = inhibition, above = activation) at 10 µM | hit rate 48% among 3,700 | AID 1717, 2009;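 active means thallium flux slope beyond 3 SD from same-plate DMSO control mean in most replicates, usually higher, sometimes lower; inconclusive means repeat tests gave conflicting results; inactive means no significant difference from controls in most replicates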;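 further: slope of initial-normalized fluorescence between seconds 10 and 20 after thallium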
HEK counter2 – native HEK Tl+ uptake effects, second counter-screen – HEK cells, counterscreen 2, counter-screen for KCC2 modulator project, confirmation; shares compounds with KCC2 mod; HEK293 parental, thallium flux FluoZin-2 fluorescence slope; thallium flux slope at 10 µM; hit rate 33% among 3,700; AID 1718, 2009;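 active means thallium flux slope above the same plate's solvent-control mean plus 3 SD in both duplicate wells; inconclusive means duplicate wells that disagreed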;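 further: run without ouabain in cells lacking the KCC2 cotransporter; slope of fluorescence scaled to its starting value between 10 and 20 s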
* marks the source's active call; other numbers are inactive results; ? = inconclusive; nt = no result given. Compounds with a hit are over-represented: about 3.7% of the library has one in this group of screens.

SMILES	PKD1 inh	Arbovirus inh	KCC2 mod	ROMK primary	Calpain2 inh	MDM2 E3 inh	KCC2 sec1	KCC2 bumet counter	KCC2 sec2	HEK counter1	KCC2 ouabain	HEK counter2
C=CCn1c(O)c(N=NC(=S)Nc2cccc(C)c2)c2ccccc21	-9	-20	82*	1.5	3	-18	0.0063	0.084*	0.057*	0.029*	0.063*	0.023*
COc1ccc(CCN2C(=S)NC3CC2(C)Oc2ccc([N+](=O)[O-])cc23)cc1OC (stereo unspecified)	-2	-11	0.87	0.12	-105	-21	nt	nt	nt	nt	nt	nt
CC1=CC(C)(C)NC(=S)N1c1ccc(C)c(C)c1	-5	6	0.34	-0.099	9	0	nt	nt	nt	nt	nt	nt
CC1(C)Cc2ccccc2-c2c1c(=O)n(Cc1ccccc1)c1nnnn21	-9	-8	nt	0.32	-17	-3	nt	nt	nt	nt	nt	nt
N=C1S/C(=C\c2ccc(-c3cccc(Cl)c3)o2)C(=O)N1c1nccs1	-6	-25	6.6*	nt	-68	36*	0.0073	0.0089*	0.032	0.015*	0.022	0.017*
Cc1ccc(-c2csc3ncnc(SCc4ccc(C(=O)O)cc4)c23)cc1	-5	-12	140*	1.7	3	-10	0.0082	0.12*	0.095*	0.094*	0.11*	0.09*
Cc1cc(/C=C2\NC(=S)N(C)C2=O)ccc1N1CCCC1	0	-2	6.4*	-0.6	4	-17	0.0072	0.012*	?	?	0.016	0.01
Cc1ccccc1Nc1nc(N)nc(CN2CCN(C(=O)c3ccccc3)CC2)n1	-1	-2	0.037	0.77	7	-17	nt	nt	nt	nt	nt	nt
Cc1c(O)ccc(/C(Cc2ccc3ccccc3n2)=N\O)c1O	-7	6	-4.9*	nt	-6	-21	0.008	0.0039	0.029	0.0064	0.015*	0.0095
CCOc1ccc2ncc(S(=O)(=O)c3ccccc3)c(N3CCN(c4ccc(OC)cc4)CC3)c2c1	-11	10	-0.061	nt	22	-10	nt	nt	nt	nt	nt	nt
S=c1[nH]nc(-c2ccc(Cl)cc2Cl)n1Cc1ccccc1	1	4	9*	0.19	29	nt	0.0059	0.039*	?	0.021*	0.034*	0.023*
O=C(CSc1ccc2nnc(CCNC(=O)c3ccccc3)n2n1)Nc1ccccc1F	-3	4	0.64	0.8	-29	2	nt	nt	nt	nt	nt	nt
O=C(Cc1ccc(Cl)cc1Cl)NCC1(N2CCOCC2)CCCCC1	0	4	0.35	-0.58	17	-18	nt	nt	nt	nt	nt	nt
O=C(NNc1nc(-c2ccccc2)cs1)c1ccccc1	4	-27	-5.9*	nt	30	5	0.011	?	0.025*	0.008	0.014*	0.011
CCN(CC)C(=O)C1=C(C)Nc2nnnn2C1c1cccnc1 (stereo unspecified)	-4	0	0.24	nt	13	11	nt	nt	nt	nt	nt	nt
Cc1noc(C)c1S(=O)(=O)N1CCC(C(=O)N2CCN(c3ccc(F)cc3)CC2)CC1	-2	-3	-4.9*	-0.12	10	-9	0.0056	?	0.026*	0.007	?	0.011
O=C(CSc1nnnn1Cc1ccccc1)Nc1ccc2c(c1)OCCO2	9	5	-5.1*	-0.74	-24	-6	0.0064	0.005	?	0.0072	?	0.011
N#Cc1c2n(c3c(=O)n(Cc4ccc(Cl)cc4)cnc13)CCCCC2	-1	2	nt	0.21	9	3	0.0052	0.0044	0.023*	?	0.014*	0.01
CCOC(=O)C1(Cc2ccccc2)CCCN(Cc2ccc(OCC)c(CO)c2)C1 (stereo unspecified)	-2	0	nt	-0.34	-5	-10	nt	nt	nt	nt	nt	nt
O=C(Nc1ccc(N2CCOCC2)nc1)c1ccccc1Cl	nt	nt	nt	nt	1	-8	nt	nt	nt	nt	nt	nt
CCOC(=O)C(=O)Nc1ccc(Oc2ccccc2)cc1	-4	-3	-4*	-0.43	11	3	0.0089	0.0059	0.032	0.0069	0.017*	0.011
CCO[C@@H]1OC(C(=O)O)=C[C@H](c2ccc(Br)cc2)[C@H]1CCCO	2	-3	0.93	nt	17	nt	nt	nt	nt	nt	nt	nt
Cc1ccc(N(C(=O)Cc2cccs2)C(C(=O)NC2CCCC2)c2ccncc2)cc1 (stereo unspecified)	-2	-4	nt	nt	0	-35	nt	nt	nt	nt	nt	nt
CCOc1cc(N(CC)CC)ccc1/C=C(/C#N)c1nc2ccccc2[nH]1	-18	-8	nt	nt	-88	-25	0.0077*	-0.0033*	0.029	?	0.0081*	0.011
O=C(COc1ccccc1-c1ccccc1)N/N=C/c1cccnc1	4	-11	-0.68	0.096	24	5	nt	nt	nt	nt	nt	nt
N#CC(C#N)=C(Nc1ccc(F)cc1)SCc1cccc(F)c1	-9	-11	-5.1*	-0.37	18	-15	0.005	?	0.025*	?	0.014*	0.0091*
CC(C)c1ccc(NC(=O)CNS(=O)(=O)c2ccc(F)cc2)cc1	7	5	-0.43	0.17	26	-4	nt	nt	nt	nt	nt	nt
COc1ccccc1Oc1ccc2c(c1)C(=O)N(CC1CCCO1)C2=O (stereo unspecified)	nt	nt	-0.99	nt	13	-2	nt	nt	nt	nt	nt	nt

Screening results from PubChem.
